In ChEMBL document CHEMBL1123471, “Dopamine receptor agonists: 3-allyl-6-chloro-2,3,4,5-tetrahydro- 1-(4-hydroxyphenyl)-1H-3-benzazepine-7,8-diol and a series of related 3-benzazepines” (J Med Chem, 1986):
Where a name gives a salt, the structure may show the parent alone.

Experiments:
Assay type in all cases: functional, organism-based; call rule not given here
Oryctolagus cuniculus [1] = species: Oryctolagus cuniculus; assay: Inhibition of the constrictor response to electrical stimulation in rabbit ear artery.
Method in brief: (§1)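 Isolated perfused rabbit ear artery in Krebs-Henseleit (95% O2/5% CO2, 35 °C, pH 7.4), stabilized ≥1 h. Sympathetic nerves field-stimulated every 4 min (0.7-ms pulses, 75 V, 10-15 Hz trains of 300-500 ms). Compound superfused at increasing concentrations, 4 min each. Read-out is the rise in perfusion pressure; IC50 from least-squares curves.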

Rattus norvegicus = species: Rattus norvegicus; assay: Concentration necessary to cause 50% increase in cAMP formation(by adenylate cyclase) relative to the maximum increase caused by the compound
Method in brief: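 Rat caudate homogenate (male Charles River rats, 225-300 g), made at 0 °C in 50 mM Tris-maleate pH 7.4 with 2 mM EGTA; incubated with test compound at increasing concentrations, 2 mM MgSO4, 5 mM aminophylline, and [14C]ATP (final 0.65 mM) for 3 min at 30 °C. [14C]cAMP isolated on alumina/Dowex columns and counted; quadruplicates; least-squares dose-response curves.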

Oryctolagus cuniculus [2] = species: Oryctolagus cuniculus; assay: Concentration necessary to inhibit 50% of the constrictor response to electrical stimulation in rabbit ear artery; I=Inactive; method in brief: as §1

| Compound | EC50 (Oryctolagus cuniculus [1]) | EC50 (Rattus norvegicus) | EC50 (Oryctolagus cuniculus [2]) |
| --- | --- | --- | --- |
| CN1CCc2cccc3c2[C@H]1Cc1ccc(O)c(O)c1-3 [APOMORPHINE] | 44 nM |  |  |
| C=CCN1CCc2c(cc(O)c(O)c2Cl)[C@H](c2ccc(O)cc2)C1 | 3000 nM | > 10000 nM |  |
| NC1CCc2cc(O)c(O)cc2C1 (stereo not given) | 17 nM |  |  |
| C/C=C/CN1CCc2c(cc(O)c(O)c2Cl)C(c2ccc(O)cc2)C1 (stereo not given) | 10000 nM |  |  |
| CCCN(CCC)CCc1ccc(O)c2c1CC(=O)N2 [SKF-89124A] | 2 nM |  |  |
| C#CCN1CCc2c(cc(O)c(O)c2Cl)C(c2ccc(O)cc2)C1 (stereo not given) | 2700 nM | 640 nM |  |
| NCCc1ccc(O)c(O)c1 [DOPAMINE] | 38 nM |  |  |
| CN1CCc2c(cc(O)c(O)c2Cl)C(c2ccc(O)cc2)C1 (stereo not given) | 90 nM | ~10000 nM |  |
| Oc1ccc(C2CN(CC3CC3)CCc3c2cc(O)c(O)c3Cl)cc1 (stereo not given) | 1700 nM | 1100 nM |  |
| Oc1ccc(C2CN(C/C=C/c3ccccc3)CCc3c2cc(O)c(O)c3Cl)cc1 (stereo not given) |  |  | Not Active |
| Oc1cc2c(cc1O)CCNCC2 | 12 nM |  |  |
| OCCN1CCc2c(cc(O)c(O)c2Cl)C(c2ccc(O)cc2)C1 (stereo not given) | 500 nM | 1000 nM |  |
| C=CCN1CCc2c(cc(O)c(O)c2Cl)C(c2ccc(O)cc2)C1 (stereo not given) | 122 nM | 15 nM |  |
| OCC(O)CN1CCc2c(cc(O)c(O)c2Cl)C(c2ccc(O)cc2)C1 (stereo not given) | > 10000 nM |  |  |
| CCCCN(CCC)CCc1ccc(O)c(O)c1 | 48 nM |  |  |
| C=CCN1CCc2c(cc(O)c(O)c2Cl)[C@@H](c2ccc(O)cc2)C1 | 84 nM | 9 nM |  |
| Oc1ccc(C2CNCCc3c2cc(O)c(O)c3Cl)cc1 (stereo not given) [FENOLDOPAM MESYLATE] | 1000 nM | 57 nM |  |
| CCCN(CCC)CCc1ccc(O)c(O)c1 | 60 nM |  |  |
| C=CCN1CCc2c(cc(O)c(O)c2Cl)C(c2cccc(O)c2)C1 (stereo not given) | 760 nM | 125 nM |  |
| CCCN1CCc2c(cc(O)c(O)c2Cl)C(c2ccc(O)cc2)C1 (stereo not given) | 1000 nM | 550 nM |  |
